Measured values as given in ChEMBL document CHEMBL4382237, “Design, Synthesis, and Biological Evaluation of 2-Nitroimidazopyrazin-one/-es with Antitubercular and Antiparasitic Activity” (J Med Chem, 2018).
pIC50: −log10 of the molar value. In brackets after ≈: the same amount, converted by molar mass.

Legend:
Escherichia coli = assay: Antibacterial activity against Escherichia coli ATCC 25922 by broth microdilution assay; type: functional
Procedure, shortened: (§1)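 Broth microdilution run essentially per an earlier report. MIC taken as the lowest concentration with no visible growth. Replicates typically agreed within one 2-fold dilution. The median MIC is reported, with a range where the median fell between two tested concentrations.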

Staphylococcus aureus = assay: Antibacterial activity against methicillin-resistant Staphylococcus aureus ATCC […] by broth microdilution assay; type: functional
[1] = system: Mycobacterium tuberculosis; assay: Antibacterial activity against Mycobacterium tuberculosis H37Rv after 5 days under normoxic condition by resazurin dye-based fluorescence assay; type: functional, organism-based
Procedure, shortened: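 H37Rv grown in 7H9/ADC/glycerol/Tyloxapol to mid-exponential phase, diluted to OD600 0.001 (~2 x 10^4 CFU/mL) in 7H9S with serially diluted compound. Incubated 5 days at 37 °C, then resazurin and Tween-80 added. Fluorescence (ex 530/em 590 nm) read after 24 h, normalised to no-drug and no-bacteria wells.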

Giardia intestinalis = assay: Antiparasitic activity against Giardia lamblia WB trophozoites after 24 to 48 hrs by CellTiter-Glo luminescent cell viability assay; settings: Giardia duodenalis; for IC50: read-out: pIC50 (converted)
Candida albicans = assay: Antifungal activity against Candida albicans ATCC 90028 by broth microdilution assay; type: functional; procedure, shortened: as §1
Cryptococcus neoformans = assay: Antifungal activity against Cryptococcus neoformans H99 ATCC […] broth microdilution assay; type: functional; settings: var. grubii H99 ATCC 208821; procedure, shortened: as §1
HepG2 = assay: Cytotoxicity against human HepG2 cells after 24 hrs by resazurin dye-based fluorescence assay; type: cell-based; settings: hepg2, 24 h
Procedure, shortened: (§2)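 HEK293 (3000/well) and HepG2 (5000/well) were grown 24 h in DMEM with 10% FBS at 37 °C, 5% CO2. Cells were then exposed 24 h to a dilution series up to 100 µM (0.5% DMSO). 5 µM resazurin was added for 2 h, read at ex 560/em 590. 1% Triton X-100 served as lysis control. CC50 was derived from the curves.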

Acinetobacter baumannii = assay: Antibacterial activity against Acinetobacter baumannii ATCC 19606 by broth microdilution assay; type: functional; settings: ATCC 19606 = CIP 70.34 = JCM 6841; procedure, shortened: as §1
Pseudomonas aeruginosa = assay: Antibacterial activity against Pseudomonas aeruginosa ATCC 27853 by broth microdilution assay; type: functional; procedure, shortened: as §1
[2] = Metabolic stability in CD-1 mouse liver microsomes assessed as parent compound remaining at 3 uM after 2 hrs by LC-MS/MS analysis
[3] = system: Trypanosoma brucei brucei; assay: Antiparasitic activity against bloodstream form of Trypanosoma brucei brucei strain 427 after 48 hrs by resazurin dye-based assay; type: functional, organism-based; settings: strain 427, 48 h; for pIC50: read-out: IC50; for IC50: read-out: pIC50 (converted)
[4] = Metabolic stability in human liver microsomes assessed as parent compound remaining at 3 uM after 2 hrs by LC-MS/MS analysis
Klebsiella pneumoniae = assay: Antibacterial activity against Klebsiella pneumoniae 700603 by broth microdilution assay; type: functional; procedure, shortened: as §1
[5] = system: Mycobacterium tuberculosis; assay: Antibacterial activity against non-replicating Mycobacterium tuberculosis H37Rv after 5 days under hypoxic condition by resazurin dye-based fluorescence assay; type: functional; settings: 120 h
Procedure, shortened: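 Same H37Rv inoculum (OD600 0.001, ~2 x 10^4 CFU/mL) in 7H9S with serially diluted compound. Plates held 5 days at 0.1% oxygen, then resazurin plus Tween-80 added.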

HEK293 = assay: Cytotoxicity against HEK293 cells after 24 hrs by resazurin dye-based fluorescence assay; type: cell-based; settings: human, hek293, 24 h; procedure, shortened: as §2
Entamoeba histolytica = assay: Antiparasitic activity against Entamoeba histolytica HM-1:IMSS trophozoites after 24 to 48 hrs by CellTiter-Glo luminescent cell viability assay; type: functional, organism-based; settings: for pIC50: read-out: IC50; for IC50: read-out: pIC50 (converted)
Procedure, shortened: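 Axenic trophozoites were kept in TYI-S-33 with penicillin (100 U/mL) and streptomycin (100 µg/mL) and harvested in log phase. 5000 parasites per well were exposed to a final 8-point two-fold series of 0.39–50 µM, from 10 mM DMSO stocks. Plates were incubated 24–48 h at 37 °C under anaerobic conditions. ATP luminescence viability was read in triplicate. Percent inhibition is given at the highest concentration tested.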

[6] = Metabolic stability in CD-1 mouse plasma assessed as parent compound remaining at 3 uM after 2 hrs by LC-MS/MS analysis
[7] = Metabolic stability in human plasma assessed as parent compound remaining at 3 uM after 2 hrs by LC-MS/MS analysis

## O=[N+]([O-])c1cn2ccnc(OCc3ccccc3OC(F)(F)F)c2n1
Escherichia coli
  MIC: > 32 mg/L
Staphylococcus aureus
  MIC: > 32 mg/L
[1]
  MIC: >32 mg/L
Giardia intestinalis
  pIC50: 4.92
  IC50: 12.6 µM
Candida albicans
  MIC: > 32 mg/L
Cryptococcus neoformans
  MIC: > 32 mg/L
HepG2
  CC50: > 100 µM
Acinetobacter baumannii
  MIC: > 32 mg/L
Pseudomonas aeruginosa
  MIC: > 32 mg/L
[2]
  Stability: < 0.5%
[3]
  pIC50: < 4.40
  IC50: > 39.8 µM
[4]
  Stability: 51%
Klebsiella pneumoniae
  MIC: > 32 mg/L
[5]
  MIC: > 32 mg/L
HEK293
  CC50: > 100 µM

## O=C(Cn1ccn2cc([N+](=O)[O-])nc2c1=O)N1CCOCC1
Escherichia coli
  MIC: > 32 mg/L
Staphylococcus aureus
  MIC: > 32 mg/L
[1]
  MIC: >32 mg/L
Giardia intestinalis
  pIC50: < 4.30
  IC50: > 50.1 µM
Candida albicans
  MIC: > 32 mg/L
Cryptococcus neoformans
  MIC: > 32 mg/L
HepG2
  CC50: > 100 µM
Acinetobacter baumannii
  MIC: > 32 mg/L
Pseudomonas aeruginosa
  MIC: > 32 mg/L
[3]
  pIC50: 5.39
  IC50: 3.98 µM
Klebsiella pneumoniae
  MIC: > 32 mg/L
[5]
  MIC: > 32 mg/L
HEK293
  CC50: > 100 µM

## O=c1c2nc([N+](=O)[O-])cn2cc(-c2ccccc2)n1CCO
Giardia intestinalis
  pIC50: 4.42
  IC50: 39.8 µM
HepG2
  CC50: > 75 µM
Entamoeba histolytica
  pIC50: < 4.30
  IC50: > 50.1 µM
[5]
  MIC: > 32 mg/L
HEK293
  CC50: > 75 µM

## O=c1c2nc([N+](=O)[O-])cn2ccn1CCN1CCOCC1
Escherichia coli
  MIC: > 32 mg/L
Staphylococcus aureus
  MIC: > 32 mg/L
[1]
  MIC: >32 mg/L
Candida albicans
  MIC: > 32 mg/L
Cryptococcus neoformans
  MIC: > 32 mg/L
HepG2
  CC50: > 100 µM
Acinetobacter baumannii
  MIC: > 32 mg/L
Pseudomonas aeruginosa
  MIC: > 32 mg/L
Klebsiella pneumoniae
  MIC: > 32 mg/L
[5]
  MIC: > 32 mg/L
HEK293
  CC50: > 100 µM

## CC(=O)OCCn1ccn2cc([N+](=O)[O-])nc2c1=O
Escherichia coli
  MIC: > 32 mg/L
Staphylococcus aureus
  MIC: > 32 mg/L
Candida albicans
  MIC: > 32 mg/L
Cryptococcus neoformans
  MIC: > 32 mg/L
Acinetobacter baumannii
  MIC: > 32 mg/L
Pseudomonas aeruginosa
  MIC: > 32 mg/L
Klebsiella pneumoniae
  MIC: > 32 mg/L

## O=c1c2nc([N+](=O)[O-])cn2ccn1CCO
Escherichia coli
  MIC: > 32 mg/L
Staphylococcus aureus
  MIC: > 32 mg/L
Giardia intestinalis
  pIC50: < 4.30
  IC50: > 50.1 µM
Candida albicans
  MIC: > 32 mg/L
Cryptococcus neoformans
  MIC: > 32 mg/L
Acinetobacter baumannii
  MIC: > 32 mg/L
Pseudomonas aeruginosa
  MIC: > 32 mg/L
Klebsiella pneumoniae
  MIC: > 32 mg/L

## Cc1nc(OCc2ccc(OC(F)(F)F)cc2)c2nc([N+](=O)[O-])cn2c1C
[6]
  Stability: > 99%
[1]
  MIC: >32 mg/L
Giardia intestinalis
  pIC50: 5.07
  IC50: 7.94 µM
[7]
  Stability: > 99%
[2]
  Stability: < 0.5%
[3]
  pIC50: 5.00
  IC50: 10 µM
[4]
  Stability: 44%
Entamoeba histolytica
  pIC50: 4.77
  IC50: 15.8 µM
[5]
  MIC: > 32 mg/L

## O=[N+]([O-])c1cn2ccnc(OCCc3ccc(OC(F)(F)F)cc3)c2n1
Escherichia coli
  MIC: > 32 mg/L
Staphylococcus aureus
  MIC: > 32 mg/L
[1]
  MIC: >32 mg/L
Giardia intestinalis
  pIC50: 5.28
  IC50: 5.01 µM
Candida albicans
  MIC: > 32 mg/L
Cryptococcus neoformans
  MIC: > 32 mg/L
HepG2
  CC50: > 100 µM
Acinetobacter baumannii
  MIC: > 32 mg/L
Pseudomonas aeruginosa
  MIC: > 32 mg/L
Entamoeba histolytica
  pIC50: 5.11
Klebsiella pneumoniae
  MIC: > 32 mg/L
[5]
  MIC: > 32 mg/L
HEK293
  CC50: > 100 µM

## O=c1c2nc([N+](=O)[O-])cn2ccn1Cc1ccc(F)cc1F
Escherichia coli
  MIC: > 32 mg/L
Staphylococcus aureus
  MIC: > 32 mg/L
[1]
  MIC: 16 to 32 mg/L
Giardia intestinalis
  pIC50: < 4.30
  IC50: > 50.1 µM
Candida albicans
  MIC: > 32 mg/L
Cryptococcus neoformans
  MIC: > 32 mg/L
HepG2
  CC50: > 100 µM
Acinetobacter baumannii
  MIC: > 32 mg/L
Pseudomonas aeruginosa
  MIC: > 32 mg/L
[3]
  pIC50: < 4.40
  IC50: > 39.8 µM
Klebsiella pneumoniae
  MIC: > 32 mg/L
[5]
  MIC: > 32 mg/L
HEK293
  CC50: > 100 µM

## Cc1c(C)n2cc([N+](=O)[O-])nc2c(=O)n1Cc1cccc(OC(F)(F)F)c1
[1]
  MIC: 1 mg/L (≈ 2.62 µM)
Giardia intestinalis
  pIC50: 5.77
  IC50: 1.58 µM
HepG2
  CC50: 26 to 80 µM
[3]
  pIC50: 6.40
  IC50: 0.398 µM
Entamoeba histolytica
  pIC50: 4.82
  IC50: 15.8 µM
[5]
  MIC: 16 to 32 mg/L (≈ 41.9 to 83.7 µM)
HEK293
  CC50: 50.6 to 74.5 µM

## O=c1c2nc([N+](=O)[O-])cn2ccn1Cc1ccccc1OC(F)(F)F
Escherichia coli
  MIC: > 32 mg/L
Staphylococcus aureus
  MIC: > 32 mg/L
[1]
  MIC: 1 mg/L (≈ 2.82 µM)
Giardia intestinalis
  pIC50: 5.09
  IC50: 7.94 µM
Candida albicans
  MIC: > 32 mg/L
Cryptococcus neoformans
  MIC: > 32 mg/L
HepG2
  CC50: > 100 µM
Acinetobacter baumannii
  MIC: > 32 mg/L
Pseudomonas aeruginosa
  MIC: > 32 mg/L
[2]
  Stability: > 99%
[3]
  pIC50: 5.22
  IC50: 6.31 µM
[4]
  Stability: > 99%
Klebsiella pneumoniae
  MIC: > 32 mg/L
[5]
  MIC: 8 mg/L (≈ 22.6 µM)
HEK293
  CC50: > 100 µM

## O=c1c2nc([N+](=O)[O-])cn2ccn1C1CCCCC1
Escherichia coli
  MIC: > 32 mg/L
Staphylococcus aureus
  MIC: > 32 mg/L
[1]
  MIC: >32 mg/L
Giardia intestinalis
  pIC50: 5.28
  IC50: 5.01 µM
Candida albicans
  MIC: > 32 mg/L
Cryptococcus neoformans
  MIC: > 32 mg/L
Acinetobacter baumannii
  MIC: > 32 mg/L
Pseudomonas aeruginosa
  MIC: > 32 mg/L
[3]
  pIC50: 5.85
  IC50: 1.26 µM
Klebsiella pneumoniae
  MIC: > 32 mg/L
[5]
  MIC: > 32 mg/L

## CC1CC(OC(=O)C(O)c2ccccc2)CC(C)(C)N1C (stereo not drawn) [EUCATROPINE]
[7]
  Stability: 21%

## NC(=O)Cn1ccn2cc([N+](=O)[O-])nc2c1=O
Escherichia coli
  MIC: > 32 mg/L
Staphylococcus aureus
  MIC: > 32 mg/L
[1]
  MIC: >32 mg/L
Giardia intestinalis
  pIC50: < 4.30
  IC50: > 50.1 µM
Candida albicans
  MIC: > 32 mg/L
Cryptococcus neoformans
  MIC: > 32 mg/L
HepG2
  CC50: > 100 µM
Acinetobacter baumannii
  MIC: > 32 mg/L
Pseudomonas aeruginosa
  MIC: > 32 mg/L
[3]
  pIC50: < 4.40
  IC50: > 39.8 µM
Klebsiella pneumoniae
  MIC: > 32 mg/L
[5]
  MIC: > 32 mg/L
HEK293
  CC50: > 100 µM
